According to ChEMBL document CHEMBL1828562, “Aryl H-phosphonates 17: (N-aryl)phosphoramidates of pyrimidine nucleoside analogues and their synthesis, selected properties, and anti-HIV activity” (J Med Chem, 2011):
Active and inactive are the calls of the source. No cut-off for these calls is given here.

Key:
[1] = Cytotoxicity against human CEM-T4 cells assessed as cell viability at 200 uM after 7 days by MTT assay; type: cell-based; conditions: cem-t4, 168 h
Method in brief: (§1)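 CEM-T4 cells cultured at 37 °C, 5% CO2 in RPMI/10% FCS containing compound, with neat medium as control. After 7 days, MTT (5 mg/mL solution) added for 3 h at 37 °C. Cells centrifuged, supernatant removed, formazan dissolved in DMSO and read at 560 nm. CC50 and CC90 determined on mock-infected cells.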

[2] = tested on: Human immunodeficiency virus 1; assay: Antiviral activity against HIV1 infected in human CEM-T4 cells assessed as reduction in viral protein p24 production preincubated for 24 hrs measured after 8 days by MTT assay; type: functional, organism-based; conditions: Human immunodeficiency virus 1, CEM-T4
Method in brief: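 CEM-T4 cells, 20000 per well in 200 μL, preincubated 24 h at 37 °C, 5% CO2 in RPMI/10% FCS containing compound at 0,001–20 μM. Cells then inoculated with a known amount of HIV. Viral p24 read after 8 days by the MTT method. Triplicate cultures per concentration.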

[3] = Selectivity index, ratio of CC50 for human CEM-T4 cells to EC50 for HIV1 infected human CEM-T4 cells; type: toxicity, cell-based; conditions: read-out: Ratio CC50/EC50
Method in brief: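 Selectivity index calculated as CC50/EC50, both measured in CEM-T4 cells, and rounded.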

[4] = Dissociation constant, pKa of the compound in aqueous solution; type: physicochemical
[5] = Cytotoxicity against human CEM-T4 cells assessed as cell viability after 7 days by MTT assay; type: cell-based; method in brief: as §1
[6] = Chemical stability of the compound in RPMI cell culture media assessed as half life at 2 mM; type: physicochemical
Method in brief: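 Compound at 2 mM incubated in RPMI/FBS 9:1 (v/v) at 37 °C. Decomposition followed by HPLC on a C18 column. Half-life calculated from the degradation course.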

[7] = tested on: Human immunodeficiency virus 1; assay: Antiviral activity against HIV1 infected in human CEM/TK- cells assessed as inhibition of virus-induced cytopathogenicity; type: functional, organism-based
[8] = Cytotoxicity against human CEM-T4 cells assessed as cell viability at 30 uM after 7 days by MTT assay; type: cell-based; conditions: cem-t4, 168 h; method in brief: as §1
[9] = Chemical stability of the compound in RPMI cell culture media assessed as compound decomposition by HPLC analysis in presence of human MT4 cells; type: ADME, cell-based
Method in brief: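 Compound incubated at 37 °C in RPMI cell culture medium in the presence of MT-4 cells. Degradation rate and decomposition products followed by HPLC on a C18 column.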

[10] = tested on: Human immunodeficiency virus 1; assay: Antiviral activity against HIV1 infected in human CEM/TK+ cells assessed as inhibition of virus-induced cytopathogenicity; type: functional, organism-based
[11] = biological target: Human immunodeficiency virus type 1 reverse transcriptase (Human immunodeficiency virus 1) (UniProt Q72547); assay: Inhibition of HIV1 recombinant reverse transcriptase at <= 3 uM preincubated for 5 mins measured after 1 hr by electrophoresis analysis
Method in brief: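 Recombinant HIV-1 RT preincubated 5 min at 45 °C with compound in 50 mM Tris-HCl pH 8.3, 75 mM KCl, 3 mM MgCl2, 10 mM DTT. Started with dNTPs (50 μM final) and run 60 min at 45 °C. Products resolved on 12% denaturing PAGE and imaged by autoradiography. Fully extended product quantified.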

[12] = Cytotoxicity against human CEM-T4 cells assessed as cell viability at 50 uM after 7 days by MTT assay; type: cell-based; conditions: cem-t4, 168 h; method in brief: as §1

Row | Structure (SMILES) | Activity [1] | EC50 [2] [nM] | EC90 [2] [nM] | selectivity ratio [3] | pKa [4] | CC50 at 168 h [5] [nM] | half-life at 2000 µM [6] [h] | CC90 at 168 h [5] [nM] | inhibition [7] | Activity [8] | Stability [9] | inhibition [10] | inhibition [11] | Activity [12]
1 | Nc1ccccn1 [2-AMINOPYRIDINE] | Non-toxic | > 20000 | > 20000 | < 10 |  |  |  |  |  |  |  |  |  | 
2 | COc1ccc(N)cc1 |  |  |  |  | 4.58 |  |  |  |  |  |  |  |  | 
3 | Nc1ccncc1 [DALFAMPRIDINE] | Non-toxic | > 20000 | > 20000 | < 10 | 9.13 |  |  |  |  |  |  |  |  | 
4 | Cc1cn([C@H]2C[C@H](N=[N+]=[N-])[C@@H](COP(=O)(O)O)O2)c(=O)[nH]c1=O [AZIDOTHYMIDINE MONOPHOSPHATE] |  | 10 |  | 10000 |  | 100000 | 3.6 |  |  |  |  |  |  | 
5 | CCN(CC)CC.Cc1cn([C@H]2C[C@H](N=[N+]=[N-])[C@@H](COP(=O)(O)Nc3ccc(Cl)cc3)O2)c(=O)[nH]c1=O |  | 20 | 100 | 14500 |  | 290000 | > 120 | 360000 | inactive |  |  |  |  | 
6 | Nc1ccc(Cl)cc1 [4-CHLOROANILINE] |  |  |  |  | 3.99 |  |  |  |  |  |  |  |  | 
7 | O=c1ccn([C@H]2CC[C@@H](COP(=O)(O)Nc3cccnc3)O2)c(=O)[nH]1 |  | > 10000 | > 10000 | < 3 |  |  | 27.9 |  | inactive | Non-toxic |  |  |  | 
8 | Cc1cn([C@H]2C[C@H](N=[N+]=[N-])[C@@H](CO)O2)c(=O)[nH]c1=O [ZIDOVUDINE] |  | < 2 | 5 | > 100000 |  | > 200000 |  | > 200000 |  |  |  |  |  | 
9 | Cc1cn([C@H]2C[C@H](N=[N+]=[N-])[C@@H](COP(=O)(O)Nc3ccncc3)O2)c(=O)[nH]c1=O | Non-toxic | 1.1 | 6 | > 182000 | < 8 |  | > 120 |  | inactive |  | Stable | Active | inactive | 
10 | O=c1ccn([C@H]2CC[C@@H](COP(=O)(O)Nc3ccncc3)O2)c(=O)[nH]1 |  | 200 | 1350 | > 250 | < 8 |  | 32.1 |  | inactive |  |  |  |  | Non-toxic
11 | Nc1cccnc1 | Non-toxic | > 20000 | > 20000 | < 10 | 6.03 |  |  |  |  |  |  |  |  | 
12 | Cc1cn([C@H]2C[C@H](N=[N+]=[N-])[C@@H](COP(=O)(O)Nc3cccnc3)O2)c(=O)[nH]c1=O | Non-toxic | 2.3 | 9 | > 87000 |  |  | 73.3 |  | inactive |  | Stable | Active | inactive | 
13 | CCN(CC)CC.Cc1cn([C@H]2C[C@H](N=[N+]=[N-])[C@@H](COP(=O)(O)Nc3ccccc3)O2)c(=O)[nH]c1=O |  | 600 | > 10000 | > 300 |  | > 200000 | > 120 | > 200000 | inactive |  |  |  |  | 
14 | O=c1ccn([C@H]2CC[C@@H](COP(=O)(O)Nc3ccccc3)O2)c(=O)[nH]1 |  |  |  |  |  |  |  |  | inactive |  |  |  |  | 
